The text below walks through data of ChEMBL document CHEMBL4513216, “Probing the Open Global Health Chemical Diversity Library for Multistage-Active Starting Points for Next-Generation Antimalarials” (ACS Infect Dis, 2020).

The data set in a line: Toxicity liver stage against HepG2, at 10uM. In kind it is cell-based. More on the design: test concentration 10 uM, cell line HepG2-A16-CD81EGFP. The note with it: human, HepG2-A16-CD81EGFP cells; read-out: INHIBITION
Put shortly:
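Uninfected HepG2-A16-CD81EGFP cells, 3 × 10^3 per well, 1536-well, plated on prespotted compound at 10 μM final, parasite-free screening media added to match infected plates; puromycin 10 μM positive, DMSO 0.5% negative; run in parallel with 48 h PbLuc assay at 37 °C, 5% CO2; viability by CellTiter-Glo luminescence, normalized to controls.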
As to `CN1CCC(N2CCOC[C@H]2c2nc(-c3ccncc3)c[nH]2)CC1`, the cytotoxicity at 10 µM was -5.15%.

As to `CN(C[C@H]1CN2CC[C@H]1C[C@@H]2CNC(=O)c1ccco1)c1ccccc1`, the cytotoxicity at 10 µM was -0.947%.

On to `COCC(=O)Nc1ccc(-c2noc([C@@H]3CCCN3C(C)C)n2)cn1`, for which the cytotoxicity at 10 µM worked out at 0.994%.

As to `CNC(=O)[C@@H]1[C@@H](OC(=O)Nc2ccccc2)C(=O)N(C)C12CCNCC2`, the cytotoxicity at 10 µM amounted to 6.38%.

As for `O=C([C@H]1C[C@H]2OCC[C@H]2N(C(=O)c2cnccn2)C1)N1CCCCO1`, the cytotoxicity at 10 µM was 12.7%.

On to `Cn1cccc1C(=O)NCc1cnc2n1CCN(C(=O)c1ccoc1)C2`, for which the cytotoxicity at 10 µM worked out at 11.9%.

Regarding `CN1CCCc2sc(C(=O)NCc3cccnc3)nc21`, the cytotoxicity at 10 µM worked out at 14.9%.

For `C[C@H]1C[C@H]2CN(C(=O)c3ccncn3)CC[C@@H]2O1`, the cytotoxicity at 10 µM came to 4.93%.

In the case of `CCCn1c(N2CCCCC2)nc2c(C)nn(C)c2c1=O`, the cytotoxicity at 10 µM worked out at 11.8%.

Consider `O=C(NCCCO)C1(CC2CC(c3ccc(F)cc3)=NO2)CCOCC1` (stereo not drawn), for which the cytotoxicity at 10 µM was 1.41%.

In the case of `CN1CCN([C@@H]2CN(C(=O)c3cc4ccc(F)cc4[nH]3)C[C@H]2O)CC1`, the cytotoxicity at 10 µM was -10.4%.

For the compound `Cc1ccc(S(=O)(=O)N2CC[C@@H]3C[C@H](NC(=O)c4[nH]ncc4Br)[C@@H]32)cc1`, the cytotoxicity at 10 µM was found to be 4.49%.

Turning to `c1cnc(Nc2cc(CCC3CCNCC3)ccn2)cn1`, the cytotoxicity at 10 µM came to 55.7%.

With `O=C(CO)N1CCC(CCc2ccnc(Nc3cnccn3)c2)CC1`, the cytotoxicity at 10 µM was -0.459%.

`Cc1nn(C)cc1CN1CCCC(n2c(=O)oc3ccc(Cl)cc32)C1` (stereo not drawn): the cytotoxicity at 10 µM was found to be 4.88%.

With `CCN(CC)C(=O)CN1CCCC(c2nc(C)c3c(n2)N(C)CCC3)C1` (stereo not drawn), the cytotoxicity at 10 µM was 10.2%.

For the compound `CN1CCC(c2cccc(Cc3ccc(F)cc3)n2)CC1`, the cytotoxicity at 10 µM is -3.45%.

As to `CC(c1ccccc1F)N(C(=O)CSCC(N)=O)C1CC1` (stereo not drawn), the cytotoxicity at 10 µM was -54.9%.

For `Cc1nc(CNC(=O)CCCc2cccs2)no1`, the cytotoxicity at 10 µM is -46.8%.

Turning to `CNC(=O)C1CCCCN1C(=O)c1csc(-c2ccc(C)cc2)n1` (stereo not drawn), the cytotoxicity at 10 µM was found to be 11.6%.

Turning to `CC(=O)N1CCC(NC(=O)c2ccccc2-n2cnnn2)CC1`, the cytotoxicity at 10 µM worked out at 6.87%.

`CSc1cc2c(cc1NC(=O)NCC(=O)N(C)C)OCCO2`: the cytotoxicity at 10 µM was -5.87%.

For `N#Cc1cccnc1NCc1cccc(C(=O)NCC2CCCCO2)c1` (stereo not drawn), the cytotoxicity at 10 µM turned out to be 5%.

For the compound `CN(C)CCCN(CCC#N)C(=O)Nc1ccc2[nH]ccc2c1`, the cytotoxicity at 10 µM is -52.4%.

`CS(=O)(=O)N1C[C@H]2N(c3ncccn3)CCC[C@@]2(C(=O)NCC2CC2)C1`: the cytotoxicity at 10 µM is -110%.

Turning to `O=C(c1ccccc1)N1CCO[C@@H]2CN(Cc3ccc[nH]3)C[C@@H]2C1`, the cytotoxicity at 10 µM is -98%.

Consider `COCC(=O)N1CCc2nc(C)nc(NC(C)C)c2CC1`, for which the cytotoxicity at 10 µM was -102%.

Regarding `O=C(NC1CC(F)(F)C1)[C@]12COC[C@H]1CN(Cc1ccsc1)C2`, the cytotoxicity at 10 µM is -109%.

Take `O=C(C1CCC1)N1CC[C@@H]2CN(Cc3cccnc3)S(=O)(=O)[C@@H]2CC1`: the cytotoxicity at 10 µM is -109%.

With `O=C(c1ccoc1)N1CC[C@H]2C[C@@H](c3nnc(C4CC4)o3)O[C@@H]2C1`, the cytotoxicity at 10 µM was -101%.

`Cn1cccc1C(=O)N1CCc2ncnc(C3CC3)c2CC1`: the cytotoxicity at 10 µM was 5.17%.

For the compound `CC(C)c1ncc(CN2C[C@@H](CN3CCC(O)CC3)[C@@H](CO)C2)cn1`, the cytotoxicity at 10 µM was -7.79%.

As to `Cc1nc(C)c(C)c(N(C)CCCc2nccn2C)n1`, the cytotoxicity at 10 µM worked out at 8.52%.

With `CN1CCN(c2ncccn2)CC12CCC(=O)N(CC1CC1)CC2` (stereo not drawn), the cytotoxicity at 10 µM amounted to 2.6%.

Turning to `Cc1nc(C(C)C)sc1C(=O)N(C)Cc1nc(-c2ccccn2)no1`, the cytotoxicity at 10 µM was -0.683%.

On to `Cc1cccc(C(=O)N2CCCCC2c2ccc(CN(C)C)cc2)c1` (stereo not drawn), for which the cytotoxicity at 10 µM was -0.909%.

As to `Cc1ccc(C(=O)N(Cc2cccnc2)C[C@@H]2CCC(=O)N2)s1`, the cytotoxicity at 10 µM is -77.9%.

For `CCN(Cc1noc(CC(C)C)n1)Cc1ncccc1C(=O)O`, the cytotoxicity at 10 µM is -37.2%.

Consider `O=C(O)C1CN(Cc2cnc(C3CCCCC3)nc2)CCO1` (stereo not drawn), for which the cytotoxicity at 10 µM is -6.08%.

For `CC(c1ccon1)N(C)Cc1cc(O)c2cc(F)ccc2n1` (stereo not drawn), the cytotoxicity at 10 µM came out at 5.5%.

As to `COCCCC1(CO)CCCN(C(=O)c2cnc3c(c2)CCCC3)C1` (stereo not drawn), the cytotoxicity at 10 µM is -50.2%.

As to `CCNc1ncc(-c2cc(-c3ccn(C)c3)nc(N)c2C#N)cn1`, the cytotoxicity at 10 µM was determined as 7.14%.

Regarding `Cc1nc2ccccc2nc1CN1CCn2nc(CCC(=O)O)cc2C1`, the cytotoxicity at 10 µM is -3.43%.

Consider `Cc1cc(C)n(CC2CN(CC(=O)NC3CCOCC3)CCO2)n1` (stereo not drawn), for which the cytotoxicity at 10 µM is -11.1%.

In the case of `COc1cc(CCC(=O)NCC2CC2)ccc1OCC(F)(F)F`, the cytotoxicity at 10 µM was -4.81%.

Consider `O=C(c1ccco1)N1CCCC(c2cc(C(F)(F)F)[nH]n2)C1` (stereo not drawn), for which the cytotoxicity at 10 µM was -16.1%.

With `CCc1nc(CN(C(C)=O)C2CCN(CCc3cccs3)C2)no1` (stereo not drawn), the cytotoxicity at 10 µM is -4.62%.

For the compound `O=C(CN1CCCC1Cn1cncn1)NCCOc1ccccc1` (stereo not drawn), the cytotoxicity at 10 µM was -7.52%.

As for `CCn1ccnc1CN1CCN(Cc2cc(C#N)ccc2F)CC1`, the cytotoxicity at 10 µM was -7.19%.

As to `NC(=O)c1cccc(OCC(=O)N2CCCC(n3ccnc3)C2)c1` (stereo not drawn), the cytotoxicity at 10 µM was -9.37%.

On to `CCn1c(C)nnc1CN(C)C1CCN(Cc2nnc(C3CC3)o2)C1` (stereo not drawn), for which the cytotoxicity at 10 µM was -11.6%.

Turning to `CCN(CC1CCOC1)C(=O)Nc1ccc(N2CCOCC2)nc1` (stereo not drawn), the cytotoxicity at 10 µM is -2.45%.

Regarding `CC(C(=O)NCC(F)(F)F)N1CCC(N2CCN(C)C2=O)CC1` (stereo not drawn), the cytotoxicity at 10 µM was 5.11%.

For the compound `COc1ccccc1C(O)CNC(=O)Nc1ccccn1` (stereo not drawn), the cytotoxicity at 10 µM is -11.9%.

On to `COc1ccc(CCNC2CCCN(Cc3noc(C)n3)C2)cc1` (stereo not drawn), for which the cytotoxicity at 10 µM was -5.98%.

Regarding `CCc1nc(CN(C)C2CCN(CCC(=O)N3CCCCC3)C2)no1` (stereo not drawn), the cytotoxicity at 10 µM is -13.4%.

As for `Cn1cc(C(=O)NCc2ccc(N3CCCC3)nc2)ccc1=O`, the cytotoxicity at 10 µM was -3.72%.

Turning to `Cc1cc(C2CCCN2C(=O)NCc2c(C)cc(C)[nH]c2=O)on1` (stereo not drawn), the cytotoxicity at 10 µM was -9.54%.

Turning to `CCN1c2ccc(-c3cncn3CCCn3ccnc3C)cc2CC1C` (stereo not drawn), the cytotoxicity at 10 µM was -1.25%.

For the compound `CN(Cc1cccc2cccnc12)C1CCS(=O)(=O)C1` (stereo not drawn), the cytotoxicity at 10 µM was -0.237%.

With `O=C(c1cnccn1)N1C[C@@H]2CCN(c3cnccn3)C[C@@H]2C1`, the cytotoxicity at 10 µM is -100%.

Take `CC(C)CN1CCC2(C1)CN(S(=O)(=O)c1cn(C)cn1)C2`: the cytotoxicity at 10 µM is -116%.

With `CC(C)N1CCOCC2(CCN(c3cnccn3)CC2)C1`, the cytotoxicity at 10 µM was -109%.

`CNC(=O)[C@H]1C[C@@H]2CN(S(=O)(=O)c3ccc(F)cc3)C[C@@H]2N1C`: the cytotoxicity at 10 µM is -2.97%.

Take `OCCOCc1n[nH]c2c1CN(Cc1ccccn1)C2`: the cytotoxicity at 10 µM is -112%.

For `N#Cc1cccc(CN2C[C@H](NC(=O)C3CC3)[C@H]3OCCC[C@H]32)c1`, the cytotoxicity at 10 µM is -0.155%.

For `CCOCCCNC(=O)c1nc2c(s1)CCCN2c1ccc(C)nn1`, the cytotoxicity at 10 µM stood at 13.5%.

As to `CCCS(=O)(=O)N1C[C@@H]2C[C@H](C(=O)N3CCCC3)[C@H](C1)O2`, the cytotoxicity at 10 µM was -6.28%.
